These results are taken from publication PMC6210075 (ACS Omega, 2018).

Series [1] addresses T1, human FAAH (Homo sapiens, UniProt O00519).
T1 sequence (O00519 1-579): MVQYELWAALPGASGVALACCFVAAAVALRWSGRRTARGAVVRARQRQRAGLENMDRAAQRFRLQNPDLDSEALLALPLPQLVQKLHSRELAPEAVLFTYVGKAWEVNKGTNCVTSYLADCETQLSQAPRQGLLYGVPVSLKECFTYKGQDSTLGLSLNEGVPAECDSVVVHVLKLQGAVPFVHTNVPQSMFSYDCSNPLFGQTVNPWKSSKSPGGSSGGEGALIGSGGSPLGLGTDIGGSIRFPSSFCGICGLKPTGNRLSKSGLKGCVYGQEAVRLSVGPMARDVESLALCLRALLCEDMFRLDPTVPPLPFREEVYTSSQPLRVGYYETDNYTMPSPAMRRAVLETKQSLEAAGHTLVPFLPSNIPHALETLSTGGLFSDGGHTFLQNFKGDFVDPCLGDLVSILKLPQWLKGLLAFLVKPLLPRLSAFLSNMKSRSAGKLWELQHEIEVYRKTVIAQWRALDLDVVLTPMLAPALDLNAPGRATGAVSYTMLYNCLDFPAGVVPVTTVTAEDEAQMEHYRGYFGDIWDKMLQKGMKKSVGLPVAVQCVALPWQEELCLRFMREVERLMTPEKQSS
Kind of series: FAAH fluorescent inhibition assay. The class given is biochemical. The note with it: for decrease in activity/potency toward FAAH: compared to PF-750.

Series [2] deals with T2, serine hydrolases (Mus musculus, UniProt O08914).
T2 sequence (O08914 1-579): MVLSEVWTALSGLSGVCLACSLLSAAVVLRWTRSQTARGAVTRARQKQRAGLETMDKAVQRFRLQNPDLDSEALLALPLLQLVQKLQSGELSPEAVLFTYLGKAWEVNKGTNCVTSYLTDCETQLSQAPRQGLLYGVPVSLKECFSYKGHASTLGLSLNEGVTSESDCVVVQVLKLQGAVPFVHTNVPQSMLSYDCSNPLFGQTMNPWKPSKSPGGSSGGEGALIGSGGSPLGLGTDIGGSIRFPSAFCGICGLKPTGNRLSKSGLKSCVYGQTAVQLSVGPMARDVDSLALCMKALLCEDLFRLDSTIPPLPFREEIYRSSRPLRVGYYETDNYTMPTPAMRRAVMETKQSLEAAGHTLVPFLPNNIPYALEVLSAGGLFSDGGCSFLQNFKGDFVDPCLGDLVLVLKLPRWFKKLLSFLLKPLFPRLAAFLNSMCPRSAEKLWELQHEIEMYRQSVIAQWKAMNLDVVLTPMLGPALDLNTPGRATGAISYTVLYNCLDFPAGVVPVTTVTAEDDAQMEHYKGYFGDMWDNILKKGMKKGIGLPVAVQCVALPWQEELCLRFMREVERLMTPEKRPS
Briefly: Activity-based protein profiling. The class given is biochemical. Conditions: mouse brain tissue homogenate, inhibitor 20 µM.

Series [3] deals with serine hydrolases. Kind of series: Activity-based protein profiling. The class given is biochemical, mouse. Conditions: mouse liver tissue homogenate, inhibitor 20 µM.
In series [4] the target is T3, mouse FAAH (Mus musculus, UniProt O08914).
T3 sequence (O08914 1-579): T2 sequence (O08914 1-579)
Kind of series: FAAH fluorescent inhibition assay, mouse crude tissue homogenate. The class given is biochemical. The note with it: FAAH IC50 (5 min pre-incubation).

Series [5] has as its target T4, rat FAAH (Rattus norvegicus, UniProt P97612).
T4 sequence (P97612 1-579): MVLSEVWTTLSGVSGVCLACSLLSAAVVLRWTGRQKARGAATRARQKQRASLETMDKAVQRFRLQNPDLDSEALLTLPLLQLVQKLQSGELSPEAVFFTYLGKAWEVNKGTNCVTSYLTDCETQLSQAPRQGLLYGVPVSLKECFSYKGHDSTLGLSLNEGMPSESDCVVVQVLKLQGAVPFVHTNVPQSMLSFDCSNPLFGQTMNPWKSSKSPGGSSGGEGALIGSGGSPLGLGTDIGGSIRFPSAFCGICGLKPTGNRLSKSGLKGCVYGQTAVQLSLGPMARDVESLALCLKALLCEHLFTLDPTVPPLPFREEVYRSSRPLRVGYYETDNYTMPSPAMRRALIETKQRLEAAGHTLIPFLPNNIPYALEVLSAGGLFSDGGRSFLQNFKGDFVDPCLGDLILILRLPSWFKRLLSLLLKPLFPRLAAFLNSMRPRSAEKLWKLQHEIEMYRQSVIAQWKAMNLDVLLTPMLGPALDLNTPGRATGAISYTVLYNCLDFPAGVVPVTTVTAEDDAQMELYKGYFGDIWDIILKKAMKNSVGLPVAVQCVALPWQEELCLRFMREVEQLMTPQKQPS
Kind of series: FAAH fluorescent inhibition assay, rat brain microsomes. Conditions: FAAH IC50 (5 min pre-incubation), 5 min pre-incubation. The class given is biochemical. The method, boiled down:
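Rat brain microsomes: tissue homogenized in 20 mM phosphate (pH 7.4, 5 mM EDTA), spun at 9000g for 20 min, then 100 000g for 1 h, and stored at −80 °C. OMP (100 μM final) in 0.1 M sodium phosphate pH 8, 0.1 mg/mL BSA, 2% DMSO, 37 °C. Fluorescence (ex 303/em 394 nm) read every 30 s for 10 min. No-enzyme background subtracted. IC50 from linear regression of log[I] vs % remaining activity; triplicates.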

Series [6] has as its target T1, human FAAH. Kind of series: Ki and kinact determination on FAAH. The class given is biochemical. The method, boiled down:
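Crude baculovirus-expressed recombinant FAAH (High Five cell S9 fraction in 50 mM Tris/HCl pH 8.0, 1 mM CHAPS, 10% glycerol). OMP (100 μM final) was mixed with a range of test compound concentrations and held 5 min at 37 °C.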

For series [7], the target named is T5, human sEH (Homo sapiens, UniProt P34913).
T5 sequence (P34913 1-555): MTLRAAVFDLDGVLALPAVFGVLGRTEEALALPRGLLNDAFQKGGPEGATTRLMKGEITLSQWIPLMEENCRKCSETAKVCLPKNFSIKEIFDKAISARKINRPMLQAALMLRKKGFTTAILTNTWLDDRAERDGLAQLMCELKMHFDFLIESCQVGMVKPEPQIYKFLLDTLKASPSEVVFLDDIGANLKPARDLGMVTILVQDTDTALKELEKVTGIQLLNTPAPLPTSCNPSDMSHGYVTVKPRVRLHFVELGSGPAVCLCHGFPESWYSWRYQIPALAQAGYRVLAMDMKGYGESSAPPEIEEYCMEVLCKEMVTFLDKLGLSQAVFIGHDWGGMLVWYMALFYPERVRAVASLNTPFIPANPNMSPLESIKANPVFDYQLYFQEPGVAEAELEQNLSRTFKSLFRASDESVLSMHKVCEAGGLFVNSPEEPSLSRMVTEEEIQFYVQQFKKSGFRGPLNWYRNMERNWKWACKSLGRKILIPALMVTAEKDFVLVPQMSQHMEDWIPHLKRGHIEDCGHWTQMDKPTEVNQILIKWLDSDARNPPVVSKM
Briefly: FRET-based displacement assay for inhibitor dissociation from sEH. The class given is binding.

The nature of series [8]: Cassette dosing pharmacokinetics in rats. The class given is in vivo. The note with it: male, Sprague-Dawley, rat, whole blood, po, 1 mg/kg. In a few lines: (§1)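 Test compounds were given as a cassette cocktail at 1 mg/kg each, p.o. in PEG300, to groups of 4 rats or 4 mice. Blood was taken by tail vein at set intervals and group averages were used.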
The nature of series [9]: Cassette dosing pharmacokinetics in mice. The class given is in vivo. Conditions: male, Swiss Webster, mouse, whole blood, po, 1 mg/kg. The method, boiled down: as §1
The target of series [10] is T5, human sEH. Briefly: sEH fluorescent inhibition assay. The class given is biochemical. The note with it: compared to PF-750.

By IC50 is commonly meant the concentration at which inhibition is half-maximal. High values mean a need for much substance, low ones inhibition by little substance. The term Ki denotes the equilibrium dissociation constant of an inhibitor or competing ligand from its target. Higher therefore signals lower affinity. A word on the kinact: it is the maximal first-order rate at which the target is inactivated. For orientation: kinact/KI means the maximal inactivation rate divided by the concentration that gives half of it. The term koff denotes the rate constant with which the complex falls apart. As a reminder, the AUC is the area under the concentration-time curve, a measure of exposure. High values mean more exposure, low ones less exposure. By Cmax is commonly meant the maximum level reached in the sampled fluid or tissue.

With `COc1ccc(NC(=O)N2CCC(Cc3ccc4ccccc4c3)CC2)cc1` [compound 8], the “increase in activity toward FAAH” value in series [1] (compared to 5 (3-quinoline)) turned out to be 4 fold.
Turning to `O=C(Nc1ccccc1F)N1CCC(Cc2cnc3ccccc3c2)CC1` [compound 3], the “decrease in activity/potency toward FAAH” value in series [1] was determined as 3 fold.
On to `NC(=O)c1cccc(-c2cccc(OC(=O)NC3CCCCC3)c2)c1` [URB597, cyclohexyl carbamic acid 3′-carbamoyl-biphenyl-3-yl ester, reference compound], for which the “intensity of the FAAH band (ABPP)” value in [2] is given as “reduced”. In addition, the “other serine hydrolase bands (ABPP)” value in [3] is “reduced the intensity of a band around 62.5 kDa”.
The compound `O=C(Nc1ccc(C(F)(F)F)cc1)N1CCC(Cc2cccc(Oc3ccc(C(F)(F)F)cn3)c2)CC1` [compound 13] returned an IC50 in [4] of more than 10 µM. In series [5], this compound registered an IC50 of more than 10 µM. Also, in series [6], the affinity, expressed as Ki, was 37 nM; the kinact is 0.000317 s⁻¹; the kinact/KI was determined as 500000 M⁻¹ s⁻¹. Besides, the “t1/2 (half-life on the enzyme)” value in series [7] (human sEH) came to 9.9 min. Further, in [7] (read-out: koff × 10^–3), the off-rate (koff) turned out to be 1.2 s⁻¹. Besides, in series [8], the AUC stood at 0.74 µM·h and the Cmax turned out to be 66 nM. In series [9], this compound registered an AUC of 0.75 µM·h and a Cmax of 65 nM. In addition, the “intensity of the FAAH band (ABPP)” value in series [2] is “does not appear to fully inhibit the band corresponding to FAAH”. Further, the “other serine hydrolase bands (ABPP)” value in series [3] was “neither 11, 13, 14, 18, nor PF-3845 had any effect on the intensity of other bands”.
As for `O=C(Nc1ccc(F)cc1)N1CCC(Cc2cnc3ccccc3c2)CC1` [compound 1], the “increase in activity/potency toward sEH” value in [10] is reported as 7 fold. The “decrease in activity/potency toward FAAH” value in [1] was 5 fold.
For `COc1ccc(NC(=O)N2CCC(Cc3cnc4ccccc4c3)CC2)cc1` [compound 5], in [10], the “increase in activity/potency toward sEH” value is reported as 5 fold.
Regarding `O=C(Nc1ccc(Cl)cc1)N1CCC(Cc2cnc3ccccc3c2)CC1` [compound 2], the “decrease in activity/potency toward FAAH” value in series [1] stood at 3 fold.
